Compounds with a hit are over-represented: about 2.1% of the library has one in this group of screens.
EWS-Fli block: EWS/Fli-driven NR0B1 reporter inhibitors, primary screen, A673 cells, NR0B1 luciferase, luminescence, MLPCN library. viability-normalised. inhibition, % at 12.6 µM. 0.67% of 350,000 active. AID 651661, 2012;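 active = mean inhibition of at least 50% after viability correction, with every replicate also passing that limit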;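 note: firefly luciferase signal divided by Alamar Blue viability fluorescence both relative to DMSO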
PGC1a acetyl inh: inhibitors of PGC1a acetylation signal, primary screen, cell-based, U2OS, AlphaScreen, inhibitor mode; 0.17% of 350,000 active; inhibition, % at 15.6 µM; AlphaScreen anti-acetyl-lysine; with virally co-expressed GCN5 acetyltransferase;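 active = every replicate shows inhibition of at least 40%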;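 note: 0% = neutral control wells and 100% = positive control wells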
MLL AF4-AF9 inh: inhibitors of AF4 peptide binding to AF9, primary screen, biochemical, AlphaScreen, biotin-AF4 peptide, FLAG-AF9, single point. Protein AF-9 (Homo sapiens), P42568. inhibition, % at 10 µM. 0.47% of 350,000 active. AID 651704, 2012;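 active = every replicate reaching a set inhibition limit, whatever the replicate mean, cut at about 25% in these data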;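 note: 0% = plate neutral control median and 100% = total signal loss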
Target sequence (P42568 whole entry, looked up): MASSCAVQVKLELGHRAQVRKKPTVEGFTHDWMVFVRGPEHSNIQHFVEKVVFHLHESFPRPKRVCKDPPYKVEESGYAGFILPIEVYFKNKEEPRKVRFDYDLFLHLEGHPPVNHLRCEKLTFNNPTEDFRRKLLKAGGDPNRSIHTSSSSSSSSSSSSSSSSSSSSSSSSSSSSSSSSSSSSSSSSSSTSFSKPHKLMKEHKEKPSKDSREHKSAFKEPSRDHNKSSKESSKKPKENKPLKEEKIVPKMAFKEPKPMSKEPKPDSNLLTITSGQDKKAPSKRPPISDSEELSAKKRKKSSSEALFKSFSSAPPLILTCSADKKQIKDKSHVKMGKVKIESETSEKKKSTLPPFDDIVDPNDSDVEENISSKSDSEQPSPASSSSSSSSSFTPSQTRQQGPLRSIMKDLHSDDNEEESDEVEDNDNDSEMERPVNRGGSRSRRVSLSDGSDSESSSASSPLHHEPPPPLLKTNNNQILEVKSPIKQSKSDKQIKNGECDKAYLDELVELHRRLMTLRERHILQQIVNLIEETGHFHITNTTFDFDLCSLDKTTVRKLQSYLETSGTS
GSIS activator: GLuc luminescence reporter in INS-1E cells, primary screen for activators of glucose-dependent secretion of insulin. INS-1E GLuc reporter insulin secretion, 2-3 h. activation, % at 16.6 µM. 0.61% of 370,000 active. AID 743287, 2014;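 active = lowest replicate activation of at least 40%, so every replicate reaches that level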;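 note: 0% = median of neutral control wells and 100% = median of IBMX positive control wells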
PAX8 inh HTS: inhibitors of PAX8-driven TPO luciferase reporter, primary screen, RMG-I cells, single concentration | AID 652154, 2013 | inhibition, % at 12.6 µM | SteadyGlo, 24 h | 1.2% of 360,000 active;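 active = mean replicate inhibition at least 60% with every replicate also reaching 60%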;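 note: luciferase light reporting Pax8 driven TPO promoter activity; plate controls were median of neutral control wells for no effect and mitoxantrone controls for full effect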
XiGFP reactiv: activators of inactive X chromosome reactivation, primary screen, imaging, XiGFP fibroblasts, GFP high-content imaging, set 2. XiGFP mouse fibroblasts, % GFP-positive cells imaging, 3 d; cells co-treated with 5-aza-dC sensitizer; scaled so ellipticine positive control = 100%. 0.055% of 360,000 active. activation, % at 7.58 µM. AID 743238, 2013;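 active = mean normalized replicate activation at least 10% and every replicate at or above 10%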;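 note: 0% = median of on-plate neutral control wells and 100% = ellipticine 6 µM median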
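Schedule: 3 d treatment, 15 min room-temperature fixation; system: 68-5-11 XiGFP fibroblast line; buffer or medium: DMEM plus 5-aza-dC sensitizer; control set: ellipticine 6 µM positive control; compound: one concentration, pinned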
* hit, by the source's call; ! = not confirmed by another sample.

For CCSc1nnc(NC(=O)c2cccc3ccccc23)s1 the results were EWS-Fli block -10, PGC1a acetyl inh 5, MLL AF4-AF9 inh 7, GSIS activator 15, PAX8 inh HTS -13 and XiGFP reactiv 0.
COc1ccc(-c2c[n+]3c(n2-c2ccccc2)CCCCC3)cc1 was read as EWS-Fli block 17, MLL AF4-AF9 inh -3, GSIS activator -42, PAX8 inh HTS 56 and XiGFP reactiv 0.
O=C(N[C@@H]1CC[C@@H](CCNC(=O)c2cnccn2)O[C@H]1CO)c1ccc2c(c1)OCO2 was read as EWS-Fli block -6, PGC1a acetyl inh 1, MLL AF4-AF9 inh 0, GSIS activator -9, PAX8 inh HTS -17 and XiGFP reactiv -1.
Screening CC[C@@H]1CCC[C@@H](O)[C@@H](C)C(=O)O[C@H](C)[C@@H](C)C/C=C(C)/C(OC)=C\C(=O)N(C)C([C@@H](C)CC)C(=O)N(C)[C@@H](C(C)C)C(=O)N(C)[C@@H](COC)C(=O)N2CCC[C@H]2C(=O)N(C)[C@@H](C(C)C)C(=O)N2CCC[C@H]2C(=O)O1 (some centres undefined) returned EWS-Fli block 20, PGC1a acetyl inh 32, MLL AF4-AF9 inh 6, GSIS activator -2, PAX8 inh HTS 88* and XiGFP reactiv 0.
CCOC(=O)c1sc(NC(=O)/C=C/c2ccccc2)nc1C was read as EWS-Fli block -22, MLL AF4-AF9 inh -8, GSIS activator 4, PAX8 inh HTS -15 and XiGFP reactiv 0.
Screening S=C1NC[C@H](c2ccccc2)N1CCCCC1CCCCC1 returned EWS-Fli block 4, PGC1a acetyl inh -9, MLL AF4-AF9 inh 4, GSIS activator 11, PAX8 inh HTS 5 and XiGFP reactiv 0.
CCCN1C[C@@H](C)[C@@H](OC)CN(C)C(=O)c2ccc(NC(=O)c3cccc(F)c3)cc2OC[C@@H]1C was read as EWS-Fli block 4, PGC1a acetyl inh -16, MLL AF4-AF9 inh inconclusive, GSIS activator 5, PAX8 inh HTS 20 and XiGFP reactiv 0.
`C=CC[C@H](CC(=O)N[C@H](CO)Cc1ccccc1)C(=O)N[C@H](COC(=O)[C@@H](CC=C)Cc1ccc(F)cc1)Cc1c[nH]c2ccccc12` gave PGC1a acetyl inh 7.
For Oc1cc(Nc2ccncc2)cc2cccnc12 the results were EWS-Fli block 2, MLL AF4-AF9 inh 70*, PAX8 inh HTS -4 and XiGFP reactiv 0.
For COc1cc(CN2[C@@H]3CNC[C@H]2C3c2ccc(/C=C/c3ccccc3)cc2)cc(OC)c1 (some centres undefined) the results were EWS-Fli block 14, PGC1a acetyl inh 0, MLL AF4-AF9 inh 1, GSIS activator 49*!, PAX8 inh HTS -11 and XiGFP reactiv 0.
For C[C@@H]1CN([C@H](C)CO)C(=O)Cc2cc(N(C)C)ccc2O[C@H]1CN(C)Cc1ccc(Cl)c(Cl)c1 the results were EWS-Fli block -3, PGC1a acetyl inh 0, GSIS activator -16, PAX8 inh HTS 32 and XiGFP reactiv -1.
C[C@@H]1CN([C@H](C)CO)C(=O)Cc2cc(NC(=O)CCN3CCOCC3)ccc2O[C@@H]1CN(C)C(=O)Nc1cccc2ccccc12 was read as EWS-Fli block 8, PGC1a acetyl inh -1, MLL AF4-AF9 inh -1, GSIS activator -6 and XiGFP reactiv -1.
COc1cc2c(c(OC)c1OC)-c1ccc(SC)c(=O)cc1C(N)CC2 (centres undefined) was read as EWS-Fli block 39, PGC1a acetyl inh -9, MLL AF4-AF9 inh 5, GSIS activator 7, PAX8 inh HTS 74* and XiGFP reactiv 0.
`O=C(NC1CCCCCC1)C1c2ccccc2C(=O)N1Cc1cccs1` (centres undefined) gave EWS-Fli block -5, MLL AF4-AF9 inh 1, GSIS activator 5, PAX8 inh HTS 91* and XiGFP reactiv 0.
For C=CCSc1nnc(NC(=O)C2CC(=O)N(c3ccc4c(c3)OCCO4)C2)s1 (centres undefined) the results were EWS-Fli block 11, PGC1a acetyl inh 2, MLL AF4-AF9 inh 0, GSIS activator 12, PAX8 inh HTS 81* and XiGFP reactiv 0.
For CO[C@@H]1CN(C)C(=O)c2cc(NC(=O)c3ccc(Oc4ccccc4)cc3)ccc2OC[C@H](C)NC[C@H]1C the results were EWS-Fli block 69*, PGC1a acetyl inh -17, MLL AF4-AF9 inh 10, GSIS activator 22, PAX8 inh HTS 8 and XiGFP reactiv 0.
O[C@@H]1[C@@H](O)C=C2CCN3Cc4cc5c(cc4[C@H]1C23)OCO5 (some centres undefined) was read as EWS-Fli block 44, MLL AF4-AF9 inh 0, GSIS activator -14, PAX8 inh HTS 102* and XiGFP reactiv 1.
For COc1cccc(C(=O)N2C[C@H]3[C@@H](c4ccccc42)[C@@H](CO)N3C(=O)NC(C)C)c1 the results were EWS-Fli block 5, PGC1a acetyl inh -6, MLL AF4-AF9 inh -10, GSIS activator -2, PAX8 inh HTS -10 and XiGFP reactiv 0.
CO[C@H]1CN(C)C(=O)c2ccc(NS(C)(=O)=O)cc2OC[C@H](C)N(Cc2cncnc2)C[C@H]1C was read as EWS-Fli block -11, PGC1a acetyl inh 9, MLL AF4-AF9 inh -14, GSIS activator -10 and XiGFP reactiv 0.
For COc1cc(CN2CCC(Cc3ccccc3)CC2)cc([N+](=O)[O-])c1O the results were EWS-Fli block 4, PGC1a acetyl inh -11, MLL AF4-AF9 inh 4, GSIS activator 0, PAX8 inh HTS -23 and XiGFP reactiv 0.
C[C@@H]1CCCCO[C@H](CN(C)C(=O)NC2CCCCC2)[C@H](C)CN([C@@H](C)CO)C(=O)c2cc(NC(=O)Nc3ccc(C(F)(F)F)cc3)ccc2O1 was read as EWS-Fli block 3, PGC1a acetyl inh 16, MLL AF4-AF9 inh -2, GSIS activator 0, PAX8 inh HTS 71* and XiGFP reactiv 0.
Screening Cc1ccc(NC(=O)/C=C/c2ccc(S(=O)(=O)N3CCOCC3)cc2)cc1S(=O)(=O)N(C)C returned EWS-Fli block 26, PGC1a acetyl inh 2, MLL AF4-AF9 inh 4, GSIS activator -8, PAX8 inh HTS 66* and XiGFP reactiv 0.
Screening COc1ccc2ccccc2c1/C=N\NC(=O)c1cccnc1 returned EWS-Fli block 1, PGC1a acetyl inh -3, MLL AF4-AF9 inh -2, GSIS activator 17, PAX8 inh HTS 12 and XiGFP reactiv 0.
CCCC#Cc1ccc([C@H]2[C@H]3CN(S(=O)(=O)Cc4ccccc4)CCCCN3[C@H]2CO)cc1 was read as EWS-Fli block -6, PGC1a acetyl inh -2, MLL AF4-AF9 inh 7, GSIS activator -21, PAX8 inh HTS 106* and XiGFP reactiv 0.
Screening COc1ccc([C@H]2CC(=O)C=C(c3ccc(C(=O)O)cc3)C2)cc1OC returned EWS-Fli block 6, MLL AF4-AF9 inh 0, GSIS activator 91*, PAX8 inh HTS -6 and XiGFP reactiv 0.
For O=C(c1ccccc1F)N1C[C@@H]2[C@H](c3ccccc31)[C@@H](CO)N2C(=O)c1cccnc1 the results were EWS-Fli block 5, PGC1a acetyl inh 7, MLL AF4-AF9 inh 1, GSIS activator 3, PAX8 inh HTS 1 and XiGFP reactiv 0.
`C[C@H](CO)N1C[C@H](C)[C@@H](CN(C)C(=O)Nc2ccc(C(F)(F)F)cc2)Oc2ccc(NC(=O)Nc3ccc(C(F)(F)F)cc3)cc2CC1=O` gave EWS-Fli block -3, PGC1a acetyl inh -2, MLL AF4-AF9 inh -17, GSIS activator -4, PAX8 inh HTS 10 and XiGFP reactiv 0.
